Source: PubChem (several laboratories)
Rows were chosen to be rich in hits. Some 2% of all compounds tested hit in one or more screens of this group.
CXCR6 block – inhibitors of human CXCR6 receptor. inhibition, % at 20 µM. CHO-K1 PathHunter CXCR6 beta-arrestin, luminescence. AID 602244. hit rate 0.36% among 360,000; in the data active = inhibition above about 34%, passing the limit was not always enough;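 note: antagonist mode with CXCL16 agonist at 10 nM final; 0% = 10 nM CXCL16 with DMSO and 100% = unstimulated wells without agonist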
Target sequence (O00574 whole entry, looked up): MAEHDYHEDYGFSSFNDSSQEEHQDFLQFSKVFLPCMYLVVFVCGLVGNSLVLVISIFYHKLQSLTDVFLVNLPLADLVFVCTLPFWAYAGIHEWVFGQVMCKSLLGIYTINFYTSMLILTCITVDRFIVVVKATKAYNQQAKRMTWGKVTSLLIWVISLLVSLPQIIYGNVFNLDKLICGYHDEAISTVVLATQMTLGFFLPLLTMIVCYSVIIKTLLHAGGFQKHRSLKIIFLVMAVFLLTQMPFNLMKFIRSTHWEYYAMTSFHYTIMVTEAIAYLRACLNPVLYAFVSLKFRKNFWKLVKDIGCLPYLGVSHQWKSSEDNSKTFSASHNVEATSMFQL
APJ antag – antagonists of human APJ apelin receptor; hit rate 0.32% among 330,000; P35414; inhibition, % at 20 µM; CHO-K1 APJ beta-arrestin complementation, luminescence; AID 2521;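 active = inhibition above about 40% at 20 µM, limit read from the data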;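 note: cells challenged with 10 nM apelin-13 agonist together with compound; plate controls were apelin-13 plus DMSO wells for no effect and DMSO wells lacking apelin-13 for full effect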
EBI2 block – EBI2 (human) antagonism. P32249. EBI2 beta-arrestin recruitment, luminescence, 7a,25-OHC stimulated. inhibition, % at 5 µM. hit rate 0.81% among 360,000; in the data active = inhibition above about 38%;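 note: enzyme fragment complementation signal reports receptor beta-arrestin coupling in cells; 0% = agonist plus DMSO wells and 100% = wells without agonist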
FXN GAA850 act – increases GAA850 frataxin promoter reporter activity; HEK293 lucGAA850 FXN promoter luciferase reporter, 24 h; percent of 10 µM SAHA response; activation, % at 6 µM; hit rate 0.56% among 360,000;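 active = activation above the average of all compounds screened plus 3 SD, cutoff fixed separately per campaign, cut at about 7.5% in these data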;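 note: 0% = DMSO wells and 100% = 10 µM SAHA wells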
CCR6 antagonist – antagonists of human CCR6 receptor; P51684; CHO-K1 CCR6 PathHunter beta-arrestin, luminescence, CCL20-stimulated; inhibition, % at 20 µM; hit rate 0.49% among 340,000; AID 493098;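 active = compounds whose inhibition of the agonist-driven luminescence signal at 20 µM reaches about 50%, limit read from the data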;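 note: cells stimulated with CCL20 at 14 nM final; plate controls were DMSO with CCL20 for no effect and DMSO without agonist for full effect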
APJ agonist – activates the human apelin receptor APJ. CHO-K1 APJ PathHunter beta-arrestin, luminescence; 0% DMSO wells, 100% apelin. activation, % at 20 µM. P35414. hit rate 0.11% among 330,000;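 active = activation more than six SD over the plate average, tested at 20 µM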;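 note: 0% = DMSO alone and 100% = apelin-13 at 10 nM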
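Test system: CHO-K1 APJ beta-arrestin complementation cell line | Compound: Single test compound dose, 20 µM final, 1% DMSO | Incubation: Compound 90 min 25 °C, reagent 1 h | Measured by: beta-gal luminescence | Read-out basis: APJ–arrestin association signal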
Active calls of the source: *; nt = no result shown.

SMILES	CXCR6 block	APJ antag	EBI2 block	FXN GAA850 act	CCR6 antagonist	APJ agonist
CCOc1ccc(/C=C2\SC(=O)N(c3ccc(O)cc3)C2=O)cc1OC	nt	-9.2	nt	nt	13.0	-4.6
CCOC(=O)c1cc2c(ccn2-c2ccc(F)cc2)n1CC(=O)NC(C)(C)C	nt	-2.8	nt	nt	nt	-5.9
O=[N+]([O-])c1ccc(/C=N/N=C/c2ccc([N+](=O)[O-])o2)o1	37.1	nt	-7.1	-10.9	61.2*	nt
COc1cc(/C=N/NC(=O)c2nonc2C)ccc1O	-9.1	-12.2	-10.2	0.8	-15.2	0.2
O=S(Cc1ccccc1)Cc1ccccc1	-11.3	nt	-12.9	-0.5	10.1	nt
COc1ccc(C(=O)N2CCN(CC(=O)N3CCOCC3)CC2)cc1	-3.1	-14.3	-3.1	-0.5	0.5	6.5
CCn1c(O)c(N=NC(=S)NCC2CCCO2)c2ccccc21 (centres undefined)	46.7*	26.5	3.3	0.1	66.1*	-5.7
CC(C)C[C@H](N)c1nnc(S(=O)(=O)Cc2ccc(F)cc2)o1	42.4*	13.9	-8.6	2.0	34.9	-0.8
COc1ccc(OCC(O)CNC(=O)c2ccc(OC)cc2)cc1 (centres undefined)	3.9	8.9	20.9	1.0	11.7	-0.9
CCN1C(=O)/C(=C/C=C2/SCCN2C)SC1=S	24.9	21.7	5.2	1.3	45.0	-6.1
Oc1ccc(F)c2cccnc12	28.5	-16.6	3.6	0.1	37.9	-1.8
CC(NC(=O)Cn1ncc(Cl)c(Cl)c1=O)C12CC3CC(CC(C3)C1)C2 (centres undefined)	32.2	nt	63.3*	-11.6	33.2	nt
O=C(NCC1CCOCC1)c1ccc(-c2ccc(F)c(F)c2)c2ccoc12	-2.4	nt	11.7	2.1	nt	nt
CC(C)c1csc(CN2CCC(n3nccc3NC(=O)Cc3ccccc3)CC2)n1	3.8	-11.7	-13.8	-2.2	1.6	-1.4
COc1cc(NC(=O)CCC(=O)N2CCN(S(=O)(=O)c3ccc(C)cc3)CC2)cc(OC)c1	0.8	nt	-5.9	0.7	8.7	nt
CCOc1cc(N2CCOCC2)c(OCC)cc1NC(=O)COC(=O)c1c(C)noc1C	6.7	nt	-4.3	-0.9	nt	nt
O=C1/C(=C/c2ccc(N3CCOCC3)o2)SC(=Nc2ccccc2)N1CCc1c[nH]c2ccccc12	4.9	-8.1	83.0*	-13.8	14.9	3.7
CC1(C)C(=O)C=CC(=O)C(C)(C)C(=O)C=CC(=O)C(C)(C)C2=CC=C(O2)C(C)(C)C(=O)C=CC1=O	4.1	nt	-1.7	-2.2	54.6*	nt
CN(C)S(=O)(=O)c1cccc(-c2nnc(-c3ccccc3)o2)c1	5.4	16.8	50.1*	2.2	8.7	0.9
COc1ccc(/C(C)=N/Nc2ncc(Cl)cc2Cl)c(O)c1	1.5	11.4	43.5*	1.8	22.1	-1.1
CC(=O)c1cccc(NC(=O)CN2C(=O)C(=O)N(Cc3ccco3)C2=O)c1	-2.3	17.3	-10.1	1.0	-2.7	-2.5
CN(C)C(=S)NC(=S)Nc1ccc2ccccc2c1	12.7	nt	12.3	16.8*	37.4	nt
CC1(CNC(=O)C(=O)NCC2(C)CO2)CO1 (centres undefined)	4.3	nt	-1.3	-0.2	3.6	nt
COc1ccc2cc(/C=C/C(=O)N3CCN(CC(=O)N4CCCCCC4)CC3)ccc2c1	-1.9	0.6	60.5*	0.8	0.2	1.6
Cc1c(Cl)c(C(=O)N2CCCCCC2)nn1C	1.3	15.4	-6.2	-2.1	11.9	-3.4
SMILES	CXCR6 block	APJ antag	EBI2 block	FXN GAA850 act	CCR6 antagonist	APJ agonist
O=C(CSc1nc(-c2ccc(F)cc2)nc2c1Cc1ccccc1O2)Nc1cccc(C(=O)O)c1	2.6	nt	-2.9	3.2	51.9*	nt
CCSC1(SCC)N=C(N)C2(C#N)C(c3ccc(F)cc3)C12C#N (centres undefined)	66.6*	17.3	-15.2	5.8	37.0	-3.7
Cc1ccc(O)c(N=Nc2nccs2)c1	52.1*	-31.4	5.6	-9.5	nt	-9.2
CC(NC(=O)COC(=O)c1ccc(CO)cc1)C1CC2CCC1C2 (centres undefined)	9.6	12.2	7.4	0.5	1.9	-1.6
COc1ccccc1-c1csc(C(O)c2ccccc2)n1 (centres undefined)	3.2	nt	2.5	1.3	nt	nt
Cc1ccc(S(=O)(=O)N2CCCCC2)cc1NC(=O)Cn1ncc(Cl)c(Cl)c1=O	23.7	-2.5	63.3*	-5.2	13.0	0.5
CC(C)N1C(=O)/C(=C/c2nc3ccccc3c(=O)n2-c2ccccc2)c2ccccc21	13.3	30.6	56.0*	5.8	11.2	-1.2
COc1ccc(CNc2ccc(-c3ccccc3OC)nn2)cc1	-2.8	-12.9	10.1	1.6	-4.2	0.0
O=C(c1nnsc1S(=O)c1ccc(Cl)cc1)N1CCOCC1 (centres undefined)	66.6*	23.9	26.6	-3.8	73.8*	-1.5
CCN(C[C@H]1N[C@@](CC)(C(=O)OC)[C@H]2C(=O)N(Cc3ccccc3)C(=O)[C@@H]12)S(=O)(=O)c1ccc(-c2ccccc2)cc1	-10.2	14.1	6.3	-1.4	7.1	1.2
NC(=O)C1CCN(c2oc(/C=C/c3ccccc3)nc2S(=O)(=O)c2ccccc2)CC1	3.0	16.2	-4.6	1.9	23.6	9.4
COc1ccc(-c2nc(=S)c3ccc4ccccc4c3[nH]2)cc1	45.1*	nt	2.7	0.3	70.8*	nt
CCOC(=O)C1(C)CCCCCN1C(=O)c1ccc(SC(F)(F)F)cc1 (centres undefined)	-4.9	nt	22.1	0.1	nt	nt
COc1ccc(-c2cn3c(C)c(C(=O)Nc4ccncc4)sc3n2)cc1	-15.8	0.1	11.8	-1.1	3.2	7.5
CCCCCCCCCC[N+](C)(C)CC/C=C1/c2ccccc2Sc2ccc(Cl)cc21	48.8*	11.7	-0.9	0.2	-4.1	0.8
Cc1nc(N)sc1N=Nc1ccc(F)cc1	7.8	2.5	-4.0	9.7*	27.7	-3.9
Cc1ccc2c(c1)C(=O)C(=O)N2CCOc1ccccc1	12.3	9.6	-9.3	1.5	51.3*	-6.9
O=S1(=O)C=C(Sc2nc3ccccc3s2)c2ccccc21	nt	20.0	nt	nt	72.4*	-2.8
Cn1c(-c2cccc([N+](=O)[O-])c2)cnc1NCc1cccc(F)c1	-8.4	-6.3	-8.6	0.1	16.6	-3.3
CCCOCc1ccc(O)c2ncccc12	12.7	-15.8	45.6*	0.5	7.4	-1.9
CCN(CC)c1ccc(/C=C2\C(=O)c3ccc(C(=O)O)cc3C2=O)cc1	49.2*	nt	24.1	5.2	74.0*	nt
CCC(=O)NC(c1ccc(C)cc1)c1cc(Cl)c2cccnc2c1O (centres undefined)	12.0	25.8	31.6	-5.3	55.8*	-4.2
c1ccc(-c2nc3ccccc3[nH]2)cc1	-2.5	-13.1	-5.6	3.1	9.9	-0.5
